ChEMBL document CHEMBL3621160, “Pseudosaccharin amines as potent and selective KV1.5 blockers” (Bioorg Med Chem Lett, 2015)

Legend:
Rattus norvegicus [1] = species: Rattus norvegicus; experiment: Inhibition of rat L-type calcium channel dihydropyridine binding site at 10 uM relative to control
How it was run: (§1)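 Single-concentration screen at 10 µM across a panel of over 37 receptors and enzymes linked to cardiovascular effects or toxicity. Read-out is percent activity.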

[2] = molecular target: Histamine H1 receptor (Homo sapiens) (UniProt P35367); experiment: Inhibition of human histamine H1 receptor at 10 uM relative to control
Histamine H1 receptor (Homo sapiens), sequence (P35367 whole entry): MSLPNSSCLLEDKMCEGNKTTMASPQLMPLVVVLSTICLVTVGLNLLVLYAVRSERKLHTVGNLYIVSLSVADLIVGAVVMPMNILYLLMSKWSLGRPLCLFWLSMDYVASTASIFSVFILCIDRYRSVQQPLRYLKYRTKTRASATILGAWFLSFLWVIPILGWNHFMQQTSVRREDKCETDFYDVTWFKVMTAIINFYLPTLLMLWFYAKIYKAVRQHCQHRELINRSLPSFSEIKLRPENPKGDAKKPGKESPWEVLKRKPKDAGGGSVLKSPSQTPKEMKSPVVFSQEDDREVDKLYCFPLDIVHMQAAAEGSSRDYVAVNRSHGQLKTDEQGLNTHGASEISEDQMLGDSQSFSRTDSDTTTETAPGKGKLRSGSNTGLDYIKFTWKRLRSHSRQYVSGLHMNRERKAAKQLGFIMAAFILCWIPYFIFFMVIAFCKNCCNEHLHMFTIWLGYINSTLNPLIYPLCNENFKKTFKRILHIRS
How it was run: (§2)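 Screening panel of over 37 receptors and enzymes relevant to cardiovascular effects or toxicity. Each target was tested at a single concentration of 10 µM, with % activity reported.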

[3] = molecular target: Mu-type opioid receptor (Homo sapiens) (UniProt P35372); experiment: Inhibition of human mu opioid receptor at 10 uM relative to control; how it was run: as §2
Mu-type opioid receptor (Homo sapiens), sequence (P35372 whole entry): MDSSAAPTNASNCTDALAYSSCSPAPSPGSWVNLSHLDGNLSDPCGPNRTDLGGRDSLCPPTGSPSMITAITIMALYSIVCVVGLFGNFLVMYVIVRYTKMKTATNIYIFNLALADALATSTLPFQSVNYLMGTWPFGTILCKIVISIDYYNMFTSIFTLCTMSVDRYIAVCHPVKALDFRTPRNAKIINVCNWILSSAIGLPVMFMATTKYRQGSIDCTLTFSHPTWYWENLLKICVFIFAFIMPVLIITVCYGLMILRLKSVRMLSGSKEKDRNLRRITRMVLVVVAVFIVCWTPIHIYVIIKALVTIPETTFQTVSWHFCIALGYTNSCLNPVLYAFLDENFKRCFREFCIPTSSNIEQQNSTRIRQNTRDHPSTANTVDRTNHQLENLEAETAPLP

[4] = molecular target: Protein kinase C (PKC) (Rattus norvegicus) (UniProt P05696+P68403+P09216+P63319+P09215+Q64617+Q9WTQ0+P09217); experiment: Inhibition of rat PKC at 10 uM relative to control; how it was run: as §2
[5] = molecular target: Acetylcholinesterase (Homo sapiens) (UniProt P22303); experiment: Inhibition of human acetylcholinesterase at 10 uM relative to control
Acetylcholinesterase (Homo sapiens), sequence (P22303 whole entry): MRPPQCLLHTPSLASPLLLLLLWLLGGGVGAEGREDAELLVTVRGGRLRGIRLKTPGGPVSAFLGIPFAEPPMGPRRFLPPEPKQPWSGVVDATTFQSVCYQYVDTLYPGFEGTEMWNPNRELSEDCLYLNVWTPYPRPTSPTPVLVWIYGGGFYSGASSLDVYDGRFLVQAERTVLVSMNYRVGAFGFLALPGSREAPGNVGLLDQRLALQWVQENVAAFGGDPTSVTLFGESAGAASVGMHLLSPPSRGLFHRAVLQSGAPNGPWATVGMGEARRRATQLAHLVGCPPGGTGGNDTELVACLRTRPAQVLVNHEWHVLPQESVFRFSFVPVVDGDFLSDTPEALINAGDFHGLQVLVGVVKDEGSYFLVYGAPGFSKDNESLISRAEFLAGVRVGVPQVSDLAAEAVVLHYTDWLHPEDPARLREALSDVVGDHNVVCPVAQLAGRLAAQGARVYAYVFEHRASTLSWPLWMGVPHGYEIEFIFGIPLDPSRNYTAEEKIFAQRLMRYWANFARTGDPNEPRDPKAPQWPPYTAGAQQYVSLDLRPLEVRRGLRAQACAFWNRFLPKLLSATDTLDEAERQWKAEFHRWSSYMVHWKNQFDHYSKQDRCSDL

[6] = molecular target: Adrenergic receptor alpha-2 (Rattus norvegicus) (UniProt P22086+P19328+P22909); experiment: Inhibition of rat alpha-2 adrenergic receptor at 10 uM relative to control; how it was run: as §2
[7] = molecular target: 5-hydroxytryptamine receptor 1B (Rattus norvegicus) (UniProt P28564); experiment: Inhibition of rat 5HT-1B receptor at 10 uM relative to control; how it was run: as §2
5-hydroxytryptamine receptor 1B (Rattus norvegicus), sequence (P28564 whole entry): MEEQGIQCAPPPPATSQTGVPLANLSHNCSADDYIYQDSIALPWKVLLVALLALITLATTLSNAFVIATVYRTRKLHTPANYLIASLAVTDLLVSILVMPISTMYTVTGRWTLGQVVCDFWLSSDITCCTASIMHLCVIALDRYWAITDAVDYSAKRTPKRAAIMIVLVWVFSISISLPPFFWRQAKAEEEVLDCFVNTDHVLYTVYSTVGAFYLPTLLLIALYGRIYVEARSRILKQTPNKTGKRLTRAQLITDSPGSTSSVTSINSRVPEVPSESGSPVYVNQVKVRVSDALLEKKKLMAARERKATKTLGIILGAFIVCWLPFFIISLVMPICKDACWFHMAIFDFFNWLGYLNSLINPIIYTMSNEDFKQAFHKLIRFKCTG

[8] = molecular target: Progesterone receptor (Homo sapiens) (UniProt P06401); experiment: Inhibition of human progesterone B receptor at 10 uM relative to control; how it was run: as §2
Progesterone receptor (Homo sapiens), sequence (P06401 whole entry): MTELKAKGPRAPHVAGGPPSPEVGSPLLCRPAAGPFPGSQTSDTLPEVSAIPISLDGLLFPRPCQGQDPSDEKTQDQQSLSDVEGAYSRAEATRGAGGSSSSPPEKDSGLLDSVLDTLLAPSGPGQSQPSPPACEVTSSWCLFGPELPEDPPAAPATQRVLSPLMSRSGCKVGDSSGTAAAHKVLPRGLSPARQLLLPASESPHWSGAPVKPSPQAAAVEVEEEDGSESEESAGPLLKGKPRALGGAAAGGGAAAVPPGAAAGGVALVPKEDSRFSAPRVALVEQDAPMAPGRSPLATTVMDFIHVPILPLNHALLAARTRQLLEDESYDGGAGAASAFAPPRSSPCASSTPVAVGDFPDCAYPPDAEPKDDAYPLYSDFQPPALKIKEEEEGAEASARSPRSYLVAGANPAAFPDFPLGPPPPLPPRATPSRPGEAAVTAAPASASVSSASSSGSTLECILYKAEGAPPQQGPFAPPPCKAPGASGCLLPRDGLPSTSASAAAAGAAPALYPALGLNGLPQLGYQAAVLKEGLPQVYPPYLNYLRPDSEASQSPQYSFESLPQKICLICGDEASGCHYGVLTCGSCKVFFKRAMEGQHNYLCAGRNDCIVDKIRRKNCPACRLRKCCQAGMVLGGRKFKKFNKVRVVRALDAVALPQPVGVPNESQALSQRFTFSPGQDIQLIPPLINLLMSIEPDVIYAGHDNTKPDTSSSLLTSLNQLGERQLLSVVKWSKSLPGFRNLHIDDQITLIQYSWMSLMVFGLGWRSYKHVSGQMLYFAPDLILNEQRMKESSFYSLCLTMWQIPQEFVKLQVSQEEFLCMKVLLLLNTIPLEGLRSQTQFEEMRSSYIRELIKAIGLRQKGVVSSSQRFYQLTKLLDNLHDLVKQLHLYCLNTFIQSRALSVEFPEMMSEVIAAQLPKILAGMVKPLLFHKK

Homo sapiens = species: Homo sapiens; experiment: Inhibition of human nicotinic acetylcholine receptor at 10 uM relative to control; how it was run: as §1
[9] = molecular target: Sodium-dependent dopamine transporter (Homo sapiens) (UniProt Q01959); experiment: Inhibition of human DAT at 10 uM relative to control; how it was run: as §2
MAO-B = MAO-B (Homo sapiens, UniProt P27338); experiment: Inhibition of human MAOB at 10 uM relative to control; how it was run: as §2
[10] = molecular target: Sodium-dependent noradrenaline transporter (Homo sapiens) (UniProt P23975); experiment: Inhibition of human NET at 10 uM relative to control; how it was run: as §2
Sodium-dependent noradrenaline transporter (Homo sapiens), sequence (P23975 whole entry): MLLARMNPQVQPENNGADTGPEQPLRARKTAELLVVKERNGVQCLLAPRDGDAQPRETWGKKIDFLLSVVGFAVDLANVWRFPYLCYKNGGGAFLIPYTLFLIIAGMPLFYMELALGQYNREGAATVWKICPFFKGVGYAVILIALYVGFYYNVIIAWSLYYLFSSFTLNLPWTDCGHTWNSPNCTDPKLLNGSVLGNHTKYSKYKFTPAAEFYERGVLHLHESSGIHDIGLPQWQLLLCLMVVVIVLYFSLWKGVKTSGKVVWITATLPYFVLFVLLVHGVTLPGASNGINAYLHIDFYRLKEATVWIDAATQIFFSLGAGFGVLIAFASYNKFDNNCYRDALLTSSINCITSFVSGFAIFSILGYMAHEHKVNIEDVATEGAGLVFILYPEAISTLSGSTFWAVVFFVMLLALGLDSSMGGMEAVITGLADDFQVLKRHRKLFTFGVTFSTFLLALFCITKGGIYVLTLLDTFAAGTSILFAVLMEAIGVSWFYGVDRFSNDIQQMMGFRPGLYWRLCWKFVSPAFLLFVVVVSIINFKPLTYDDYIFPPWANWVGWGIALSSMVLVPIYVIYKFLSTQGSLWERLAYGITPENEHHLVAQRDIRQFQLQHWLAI

[11] = molecular target: 5-hydroxytryptamine receptor 2B (Homo sapiens) (UniProt P41595); experiment: Inhibition of human 5HT-2B receptor at 10 uM relative to control; how it was run: as §2
[12] = molecular target: Carnitine O-palmitoyltransferase 1, liver isoform (Rattus norvegicus) (UniProt P32198); experiment: Inhibition of rat carnitine palmitoyltransferase-1 at 10 uM relative to control; how it was run: as §2
Carnitine O-palmitoyltransferase 1, liver isoform (Rattus norvegicus), sequence (P32198 whole entry, canonical isoform): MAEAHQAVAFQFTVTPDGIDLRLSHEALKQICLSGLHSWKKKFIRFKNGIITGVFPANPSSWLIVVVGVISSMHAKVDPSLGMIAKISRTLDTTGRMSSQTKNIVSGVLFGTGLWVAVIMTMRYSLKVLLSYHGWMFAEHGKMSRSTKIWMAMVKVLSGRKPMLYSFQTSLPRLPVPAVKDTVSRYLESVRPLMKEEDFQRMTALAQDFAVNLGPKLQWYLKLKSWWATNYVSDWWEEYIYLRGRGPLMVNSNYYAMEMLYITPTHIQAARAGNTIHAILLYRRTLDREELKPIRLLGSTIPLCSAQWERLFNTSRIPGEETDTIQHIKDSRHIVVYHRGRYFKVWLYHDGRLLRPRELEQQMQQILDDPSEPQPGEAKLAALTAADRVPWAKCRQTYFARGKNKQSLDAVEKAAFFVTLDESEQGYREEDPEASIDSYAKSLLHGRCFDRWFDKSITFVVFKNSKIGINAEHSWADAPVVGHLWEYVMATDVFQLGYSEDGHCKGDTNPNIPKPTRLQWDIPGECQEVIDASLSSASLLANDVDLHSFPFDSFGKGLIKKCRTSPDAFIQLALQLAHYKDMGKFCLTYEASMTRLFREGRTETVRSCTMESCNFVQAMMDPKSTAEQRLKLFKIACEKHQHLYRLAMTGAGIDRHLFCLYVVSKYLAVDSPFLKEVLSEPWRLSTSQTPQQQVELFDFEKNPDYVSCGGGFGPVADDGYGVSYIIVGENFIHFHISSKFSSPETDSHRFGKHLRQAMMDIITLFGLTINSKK

[13] = molecular target: Phosphodiesterase 3 (Homo sapiens) (UniProt Q14432+Q13370); experiment: Inhibition of human PDE3 at 10 uM relative to control; format: protein assay
[14] = molecular target: Estrogen receptor (Homo sapiens) (UniProt P03372); experiment: Inhibition of human ER-alpha at 10 uM relative to control; how it was run: as §2
Estrogen receptor (Homo sapiens), sequence (P03372 whole entry): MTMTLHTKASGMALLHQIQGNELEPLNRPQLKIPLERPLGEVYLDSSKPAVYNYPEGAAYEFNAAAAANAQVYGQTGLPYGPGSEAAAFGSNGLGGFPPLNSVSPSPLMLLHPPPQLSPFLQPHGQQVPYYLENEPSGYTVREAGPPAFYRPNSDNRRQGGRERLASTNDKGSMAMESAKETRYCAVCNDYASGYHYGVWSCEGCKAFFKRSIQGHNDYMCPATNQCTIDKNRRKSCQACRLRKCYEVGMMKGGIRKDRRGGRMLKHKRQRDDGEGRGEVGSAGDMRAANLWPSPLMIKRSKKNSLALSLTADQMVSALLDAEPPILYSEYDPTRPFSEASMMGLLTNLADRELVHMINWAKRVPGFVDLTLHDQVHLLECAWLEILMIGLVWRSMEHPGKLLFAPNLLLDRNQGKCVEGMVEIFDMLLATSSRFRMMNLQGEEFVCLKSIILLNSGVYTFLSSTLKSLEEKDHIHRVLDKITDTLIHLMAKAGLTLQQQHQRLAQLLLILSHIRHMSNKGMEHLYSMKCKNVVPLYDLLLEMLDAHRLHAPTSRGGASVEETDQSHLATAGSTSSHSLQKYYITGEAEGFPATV

[15] = Metabolic stability in human liver microsomes assessed as compound remaining at 3 uM after 10 mins; format: ADME; conditions: read-out: Stability
How it was run: (§3)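 Parent compound at 3 µM was incubated 10 min in human, rat or mouse liver microsomes with appropriate co-factors. Read-out is percent of parent remaining.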

[16] = Metabolic stability in rat liver microsomes assessed as compound remaining at 3 uM after 10 mins; format: ADME; conditions: read-out: Stability; how it was run: as §3
[17] = Metabolic stability in mouse liver microsomes assessed as compound remaining at 3 uM after 10 mins; format: ADME; conditions: read-out: Stability; how it was run: as §3
hERG (KCNH2) = hERG (KCNH2) (Homo sapiens, UniProt Q12809); experiment: Inhibition of human ERG at 10 uM relative to control; how it was run: as §2
[18] = Cmax in rat at 2 mg/kg administered as intra-arterial infusion for 10 mins and 5 mg/kg, po; format: ADME, organism-based; set-up: route oral; conditions: in vivo
How it was run: (§4)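 Rats (3 per compound) received intra-arterial infusion over 10 min or oral gavage. Vehicle for both routes was 40% PEG 400, 40% water and 20% ethanol. Values are means of 3 animals.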

[19] = AUC in rat at 5 mg/kg, po; format: ADME, organism-based; conditions: in vivo; how it was run: as §4
[20] = Half life in rat at 2 mg/kg administered as intra-arterial infusion for 10 mins and 5 mg/kg, po; format: ADME, organism-based; conditions: in vivo; how it was run: as §4
[21] = Volume of distribution at steady state in rat at 2 mg/kg administered as intra-arterial infusion for 10 mins and 5 mg/kg, po; format: ADME, organism-based; conditions: in vivo, read-out: Vdss
How it was run: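 Rat PK: 2.0 mg/kg by intra-arterial infusion over 10 min and 5.0 mg/kg by oral gavage, vehicle 40% PEG 400, 40% water, 20% ethanol for both routes; Vss from 3 animals, reported as mean.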

[22] = Oral bioavailability in rat at 5 mg/kg; format: ADME, organism-based; conditions: in vivo; how it was run: as §4
Rattus norvegicus [23] = experiment: Induction of QT interval prolongation in rat at 3 mg/kg, iv administered as infusion for 5 mins by ECG analysis; format: functional
How it was run: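 Rats were dosed at 3 mg/Kg. Block of IKur was read as the percent change in the ECG QT interval; mean blood pressure and plasma concentration were recorded alongside. Values are means of 2-4 experiments.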

Rattus norvegicus [24] = experiment: Toxicity in rat assessed as increase in blood pressure at 3 mg/kg, iv administered as infusion for 5 mins; format: organism-based; conditions: in vivo
How it was run: (§5)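 Rats were dosed at 3 mg/Kg. QT interval on ECG, mean blood pressure (% change) and plasma concentration were measured. Values are means of 2-4 experiments.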

[25] = Plasma concentration in rat at 3 mg/kg, iv administered as infusion for 5 mins; format: ADME, organism-based; how it was run: as §5
Oryctolagus cuniculus [26] = species: Oryctolagus cuniculus; experiment: Toxicity in rabbit assessed as effect on ventricular effective refractory period; format: organism-based, Cardiac ventricle; conditions: in vivo
How it was run: (§6)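 Rabbits were dosed at 0.3, 1.0 and 3.0 mg/Kg. Effective refractory period was measured in atrium and ventricle, and blood pressure was recorded. The plasma concentration giving 20% atrial ERP prolongation (EC20) was calculated.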

Oryctolagus cuniculus [27] = experiment: Toxicity in rabbit assessed as increase in blood pressure at 0.3 to 3 mg/kg; format: organism-based; conditions: in vivo; how it was run: as §6
[28] = Cmax in rabbit at 0.3 to 3 mg/kg; format: ADME, organism-based, Oryctolagus cuniculus; conditions: in vivo; how it was run: as §6
MAO-A = MAO-A (Homo sapiens, UniProt P21397); experiment: Inhibition of human MAOA at 10 uM relative to control; how it was run: as §2
[29] = molecular target: D(1A) dopamine receptor (Homo sapiens) (UniProt P21728); experiment: Inhibition of human dopamine D1 receptor at 10 uM relative to control; how it was run: as §2
[30] = molecular target: Adrenergic receptor beta (Rattus norvegicus) (UniProt P18090+P10608+P26255); experiment: Inhibition of rat beta adrenergic receptor at 10 uM relative to control; how it was run: as §2
[31] = molecular target: 5-hydroxytryptamine receptor 4 (Cavia porcellus) (UniProt O70528); experiment: Inhibition of guinea pig 5-HT4 receptor at 10 uM relative to control; how it was run: as §2
[32] = molecular target: Adenosine receptor A2a (Homo sapiens) (UniProt P29274); experiment: Inhibition of human adenosine A2A receptor at 10 uM relative to control; how it was run: as §2
Rattus norvegicus [33] = species: Rattus norvegicus; experiment: Inhibition of rat opioid receptor at 10 uM relative to control; how it was run: as §1
[34] = molecular target: Phosphodiesterase 4 (Homo sapiens) (UniProt P27815+Q08499+Q07343+Q08493); experiment: Inhibition of human PDE4 at 10 uM relative to control; format: protein assay; how it was run: as §2

| SMILES | inhibition (Rattus norvegicus [1]) [%] | inhibition [2] [%] | inhibition [3] [%] | inhibition [4] [%] | inhibition [5] [%] | inhibition [6] [%] | inhibition [7] [%] | inhibition [8] [%] | inhibition (Homo sapiens) [%] | inhibition [9] [%] | inhibition at 10 µM (MAO-B) [%] | inhibition [10] [%] | inhibition [11] [%] | inhibition [12] [%] | inhibition [13] [%] | inhibition [14] [%] | remaining at 10 min, 3 µM [15] [%] | remaining at 10 min, 3 µM [16] [%] | remaining at 10 min, 3 µM [17] [%] | inhibition at 10 µM (hERG (KCNH2)) [%] | further results |
| --- | --- | --- | --- | --- | --- | --- | --- | --- | --- | --- | --- | --- | --- | --- | --- | --- | --- | --- | --- | --- | --- |
| COc1cccc2c1C(NC[C@]1(c3ccccc3)CC[C@H](O)CC1)=NS2(=O)=O | 3 | 19 | 0 | 9 | 53 | -6 | 42 | 6 | 12 | 18 | 3 | 8 | 2 | 4 | 53 | -1 | 90 | 68 | 53 | 54 | Cmax [18]: 1.7 µM; AUC [19]: 2.7 µM·h; half-life [20]: 5.1 h; Vd [21]: 3.2 L/kg; bioavailability [22]: 34%; Activity (Rattus norvegicus [23]): 66%; Activity (Rattus norvegicus [24]): 13%; concentration at 5 min [25]: 153 µM; Activity (Oryctolagus cuniculus [26]): Non-toxic; Activity (Oryctolagus cuniculus [27]): 19%; Cmax [28]: 6.1 µM; inhibition at 10 µM (MAO-A): 3%; inhibition [29]: 0%; inhibition [30]: -4%; inhibition [31]: 5%; inhibition [32]: -5%; inhibition (Rattus norvegicus [33]): 23%; inhibition [34]: 26% |
| COc1cccc2c1C(NC[C@]1(c3ccccc3)CC[C@H](NC(=O)OC(C)C)CC1)=NS2(=O)=O | 13 | 13 | 31 | 29 | 55 | -2 | 23 | 10 | 10 | 37 | 9 | 6 | 27 | 0 | 15 | 4 | 85 | 29 | < 1 | 68 | Cmax [18]: 0.93 µM; AUC [19]: 1.8 µM·h; half-life [20]: 0.9 h; Vd [21]: 0.3 L/kg; bioavailability [22]: 7.2%; Activity (Rattus norvegicus [23]): 68%; Activity (Rattus norvegicus [24]): 44%; concentration at 5 min [25]: 38 µM; Activity (Oryctolagus cuniculus [26]): Non-toxic; Activity (Oryctolagus cuniculus [27]): 17%; Cmax [28]: 4.7 µM; inhibition at 10 µM (MAO-A): 10%; inhibition [29]: 3%; inhibition [30]: 0%; inhibition [31]: 25%; inhibition [32]: 23%; inhibition (Rattus norvegicus [33]): 64%; inhibition [34]: 25% |
